pEC50: −log10 of the molar value.
Experiments:
[1] = Stability in Sprague-Dawley rat serum assessed as parent compound remaining at 10 ug/ml measured after 30 mins by LC-MS/MS analysis; assay type: ADME, cell-free; details: read-out: Stability
Procedure, shortened: (§1)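 10 µL of 10 μg/mL aqueous peptide stock added to 990 μL pre-warmed SD rat serum (final 0.1 μg/mL), 37 °C. Aliquots taken at 0, 5, 15, 30, 60, 120 min. Quenched with formic acid/methanol and acetonitrile, centrifuged, internal standard added, quantified by LC/MS/MS. Result is percent remaining; n = 2.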

[2] = Stability in Sprague-Dawley rat serum assessed as parent compound remaining at 10 ug/ml measured after 60 mins by LC-MS/MS analysis; assay type: ADME, cell-free; details: read-out: Stability; procedure, shortened: as §1
[3] = Half life in Sprague-Dawley rat serum at 10 ug/ml by LC-MS/MS analysis; assay type: ADME, cell-free; procedure, shortened: as §1
[4] = Stability in Sprague-Dawley rat serum assessed as parent compound remaining at 10 ug/ml measured immediately by LC-MS/MS analysis; assay type: ADME, cell-free; details: read-out: Stability; procedure, shortened: as §1
[5] = Stability in Sprague-Dawley rat serum assessed as parent compound remaining at 10 ug/ml measured after 5 mins by LC-MS/MS analysis; assay type: ADME, cell-free; details: read-out: Stability; procedure, shortened: as §1
[6] = Stability in Sprague-Dawley rat serum assessed as parent compound remaining at 10 ug/ml measured after 120 mins by LC-MS/MS analysis; assay type: ADME, cell-free; details: read-out: Stability; procedure, shortened: as §1
KiSS-1 receptor = KiSS-1 receptor (Homo sapiens, UniProt Q969F8); assay: Agonist activity at human KISS1R expressed in CHO cells assessed as increase in calcium mobilization measured at 2 secs interval for 2 mins by fluo-4 NW dye based FLIPR assay; assay type: functional, cell-based
KiSS-1 receptor, sequence (Q969F8 whole entry): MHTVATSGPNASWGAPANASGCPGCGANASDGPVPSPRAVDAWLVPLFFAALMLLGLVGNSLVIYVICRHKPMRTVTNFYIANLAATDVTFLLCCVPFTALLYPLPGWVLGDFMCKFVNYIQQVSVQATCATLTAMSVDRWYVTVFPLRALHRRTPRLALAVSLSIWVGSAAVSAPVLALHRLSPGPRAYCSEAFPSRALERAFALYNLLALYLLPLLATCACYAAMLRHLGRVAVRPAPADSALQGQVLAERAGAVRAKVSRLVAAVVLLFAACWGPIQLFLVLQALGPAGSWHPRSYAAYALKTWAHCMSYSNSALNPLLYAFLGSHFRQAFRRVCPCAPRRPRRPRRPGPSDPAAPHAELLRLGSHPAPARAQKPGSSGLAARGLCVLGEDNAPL
Procedure, shortened: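 Ligand-induced Ca2+ rise in CHO cells expressing human KISS1R, read on a fluorometric imaging plate reader (FLIPR); agonist potency reported as EC50 (nM).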

[7] = Stability in Sprague-Dawley rat serum assessed as parent compound remaining at 10 ug/ml measured after 15 mins by LC-MS/MS analysis; assay type: ADME, cell-free; details: read-out: Stability; procedure, shortened: as §1

With `CC(C)C[C@H](NC(=O)CNC(=O)[C@H](Cc1ccccc1)NC(=O)[C@H](CO)NC(=O)[C@H](CC(N)=O)NC(=O)[C@H](Cc1c[nH]c2ccccc12)NC(=O)[C@H](CC(N)=O)NC(=O)[C@@H](N)Cc1ccc(O)cc1)C(=O)N[C@@H](CCCNC(=N)N)C(=O)N[C@@H](Cc1ccccc1)C(N)=O` [KISSPEPTIN-10] the remaining at 0.5 h, 10 ug/ml [1] was < 0.5%, the remaining at 1 h, 10 ug/ml [2] was < 0.5% and the half-life at 10 ug/ml [3] was < 5 min. The remaining at 0 min, 10 ug/ml [4] was 100%, the remaining at 5 min, 10 ug/ml [5] was 1.5% and the remaining at 2 h, 10 ug/ml [6] was < 0.5%. The pEC50 (KiSS-1 receptor) was 10.06 and the remaining at 0.25 h, 10 ug/ml [7] was < 0.5%.

Reference: ChEMBL document CHEMBL4330106, “A new class of pentapeptide KISS1 receptor agonists with hypothalamic-pituitary-gonadal axis activation” (Bioorg Med Chem Lett, 2019)
